Each block holds one compound with its values, some of them ahead of it. Active and inactive are the calls of the source. No cut-off for these calls is given here.
Legend:
Prolyl endopeptidase FAP [1] = biological target: T1, Prolyl endopeptidase FAP (Homo sapiens, UniProt Q12884); experiment: (§1) Prodrug activation assessed as recombinant human FAP-alpha mediated (S)-((3S,5R,8R,9S,10S,11S,13R,14S,17R)-11,14-dihydroxy-10,13-dimethyl-12-oxo-17-(2-oxo-2H-pyran-5-yl)hexadecahydro-1H-cyclopenta[a]phenanthren-3-yl) 2-aminopropanoate formation by measuring intrinsic clearance after 90 mins by UPLC-MS/MS analysis; conditions: 1.5 h
T1 sequence (Q12884 whole entry): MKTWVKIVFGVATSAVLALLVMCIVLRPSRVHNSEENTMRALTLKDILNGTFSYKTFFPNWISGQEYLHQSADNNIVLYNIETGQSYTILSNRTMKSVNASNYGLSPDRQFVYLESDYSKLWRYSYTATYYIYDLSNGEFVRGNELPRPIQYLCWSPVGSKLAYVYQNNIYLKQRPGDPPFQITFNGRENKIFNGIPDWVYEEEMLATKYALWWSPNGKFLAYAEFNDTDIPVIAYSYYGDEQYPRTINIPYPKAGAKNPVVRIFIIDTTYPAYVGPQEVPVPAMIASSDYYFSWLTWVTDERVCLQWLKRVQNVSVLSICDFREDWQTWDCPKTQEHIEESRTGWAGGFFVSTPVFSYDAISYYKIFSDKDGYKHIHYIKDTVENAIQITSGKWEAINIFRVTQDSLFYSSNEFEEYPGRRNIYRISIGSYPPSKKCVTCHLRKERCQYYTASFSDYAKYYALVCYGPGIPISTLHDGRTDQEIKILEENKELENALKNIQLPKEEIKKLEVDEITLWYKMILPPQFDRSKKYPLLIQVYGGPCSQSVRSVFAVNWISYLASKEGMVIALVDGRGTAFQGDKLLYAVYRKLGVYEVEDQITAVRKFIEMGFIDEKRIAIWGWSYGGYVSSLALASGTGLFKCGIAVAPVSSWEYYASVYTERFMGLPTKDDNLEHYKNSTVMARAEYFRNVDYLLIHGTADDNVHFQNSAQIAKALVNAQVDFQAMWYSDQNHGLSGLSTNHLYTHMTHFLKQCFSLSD
How it was run: (§2)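 Prodrug at 0.625–40 μmol/L incubated with rhFAPα at 0.45 μg/mL and internal standard in 0.2 mL PBS, pH 7.4, at 37 °C for 90 min. Quenched with MeCN and spun at 18 000g for 15 min; product measured by UPLC-MS/MS. S50 and Vmax fitted with an allosteric sigmoidal model; CLint = Vmax/S50. Three independent experiments.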

Prolyl endopeptidase FAP [2] = biological target: T1, Prolyl endopeptidase FAP; experiment: as §1, with “2-amino-3-methylbutanoate” for “2-aminopropanoate”; conditions: 1.5 h; how it was run: as §2
MCF7 = experiment: Antiproliferative activity against FAP-alpha deficient human MCF7 cells incubated for 48 hrs by MTT assay; assay type: functional, cell-based; conditions: MCF7, 48 h
How it was run: (§3)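 Cells grown in DMEM with 10% FBS and 1% penicillin-streptomycin at 37 °C, 5% CO2; 10% heat-inactivated FBS used during cytotoxicity testing to exclude serum FAP activity. Viability read by MTT; IC50 as mean ± SEM of at least three independent experiments. Transfected lines were made from MDA-MB-231 with human FAPα plasmid or empty pCMV6-Entry vector and checked by Western blot at 48 h.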

MDA-MB-435 = experiment: Antiproliferative activity against wild type human MDA-MB-435 cells expressing FAP-alpha incubated for 48 hrs by MTT assay; assay type: functional, cell-based; conditions: MDA-MB-435, 48 h; how it was run: as §3
[3] = Cytotoxicity in BMSC (unknown origin) assessed as cell viability at 1000 nmol/L after 72 hrs by MTT assay; assay type: cell-based; conditions: unidentified, 1 µM
MDA-MB-231 [4] = experiment: Antiproliferative activity against human MDA-MB-231 cells transfected with pCMV6 incubated for 48 hrs by MTT assay; assay type: functional, cell-based; conditions: MDA-MB-231, 48 h; how it was run: as §3
MDA-MB-231 [5] = experiment: Antiproliferative activity against human MDA-MB-231 cells assessed as decrease in cell viability at 62.5 to 500 nmol/L after 72 hrs by MTT assay; assay type: functional, cell-based
MDA-MB-231 [6] = experiment: Antiproliferative activity against human MDA-MB-231 cells transfected with human FAP-alpha incubated for 48 hrs by MTT assay; assay type: functional, cell-based; conditions: MDA-MB-231, 48 h; how it was run: as §3
MDA-MB-231 [7] = experiment: Antiproliferative activity against FAP-alpha deficient human MDA-MB-231 cells incubated for 48 hrs by MTT assay; assay type: functional, cell-based; conditions: MDA-MB-231, 48 h; how it was run: as §3
[8] = tested on: [H][C@]12CC[C@@]3([H])[C@@]4(O)CC[C@H](c5ccc(=O)oc5)[C@@]4(C)C(=O)[C@@H](O)[C@]3([H])[C@@]1(C)CC[C@H](OC(=O)[C@H](C)NC(=O)[C@@H]1CCCN1C(=O)CNC(=O)OCc1ccccc1)C2; experiment: as §1, with “concentration of test compound gives half-maximal activity” for “intrinsic clearance”; how it was run: as §2
[9] = tested on: [H][C@]12CC[C@@]3([H])[C@@]4(O)CC[C@H](c5ccc(=O)oc5)[C@@]4(C)C(=O)[C@@H](O)[C@]3([H])[C@@]1(C)CC[C@H](OC(=O)Cc1ccc(NC(=O)[C@@H]3CCCN3C(=O)CNC(=O)OCc3ccccc3)cc1)C2; experiment: Prodrug activation assessed as recombinant human FAP-alpha mediated 5-((3S,5R,8R,9S,10S,11S,13R,14S,17R)-3-(2-(4-aminophenyl)acetyl)-11,14-dihydroxy-10,13-dimethyl-12-oxohexadecahydro-1H-cyclopenta[a]phenanthren-17-yl)-2H-pyran-2-one formation by measuring concentration of test compound gives half-maximal activity after 90 mins by UPLC-MS/MS analysis; how it was run: as §2
[10] = tested on: [H][C@]12CC[C@@]3([H])[C@@]4(O)CC[C@H](c5ccc(=O)oc5)[C@@]4(C)C(=O)[C@@H](O)[C@]3([H])[C@@]1(C)CC[C@H](OC(=O)[C@@H](NC(=O)[C@@H]1CCCN1C(=O)CNC(=O)OCc1ccccc1)C(C)C)C2; experiment: (§4) Prodrug activation assessed as recombinant human FAP-alpha mediated (S)-((3S,5R,8R,9S,10S,11S,13R,14S,17R)-11,14-dihydroxy-10,13-dimethyl-12-oxo-17-(2-oxo-2H-pyran-5-yl)hexadecahydro-1H-cyclopenta[a]phenanthren-3-yl) 2-amino-3-methylbutanoate formation by measuring concentration of test compound gives half-maximal activity after 90 mins by UPLC-MS/MS analysis; how it was run: as §2
[11] = tested on: [H][C@]12CC[C@@]3([H])[C@@]4(O)CC[C@H](c5ccc(=O)oc5)[C@@]4(C)C(=O)[C@@H](O)[C@]3([H])[C@@]1(C)CC[C@H](OC(=O)[C@H](Cc1c[nH]c3ccccc13)NC(=O)[C@@H]1CCCN1C(=O)CNC(=O)OCc1ccccc1)C2; experiment: as §4, with “2-amino-3-(1H-indol-3-yl)propanoate” for “2-amino-3-methylbutanoate”; how it was run: as §2

CL (Prolyl endopeptidase FAP [1]): 23240 µL/min/mg
Compound: C[C@H](NC(=O)[C@@H]1CCCN1C(=O)CNC(=O)OCc1ccccc1)C(=O)O[C@H]1CC[C@@]2(C)[C@H](CC[C@@H]3[C@@H]2[C@H](O)C(=O)[C@]2(C)[C@@H](c4ccc(=O)oc4)CC[C@]32O)C1

CL (Prolyl endopeptidase FAP [2]): 1270 µL/min/mg
Compound: CC(C)[C@H](NC(=O)[C@@H]1CCCN1C(=O)CNC(=O)OCc1ccccc1)C(=O)O[C@H]1CC[C@@]2(C)[C@H](CC[C@@H]3[C@@H]2[C@H](O)C(=O)[C@]2(C)[C@@H](c4ccc(=O)oc4)CC[C@]32O)C1

IC50 (MCF7): 1.06 nM
IC50 (MDA-MB-435): 10 nM
IC50 (MDA-MB-231 [4]): 5.19 nM
IC50 (MDA-MB-231 [6]): 7.19 nM
IC50 (MDA-MB-231 [7]): 4.81 nM
Compound: C[C@]12CC[C@H](OC(=O)[C@@H](N)Cc3c[nH]c4ccccc34)C[C@H]1CC[C@@H]1[C@@H]2[C@H](O)C(=O)[C@]2(C)[C@@H](c3ccc(=O)oc3)CC[C@]12O
Activity [3]: Non-Toxic
Activity (MDA-MB-231 [5]): Active

Compound: Prolyl endopeptidase FAP (Homo sapiens)
K0.5 [8]: 21.3 µM
Vmax [8]: 0.494 µmol/min/mg
K0.5 [9]: 3.68 µM
Vmax [9]: 0.026 µmol/min/mg
K0.5 [10]: 34.5 µM
Vmax [10]: 0.044 µmol/min/mg
K0.5 [11]: 10.4 µM
Vmax [11]: 0.682 µmol/min/mg
